From PubChem BioAssay
Shown are actives, neighbours in structure and some others; about 3.9% of the full set was active somewhere.
tim10-1 inh: growth inhibitors of tim10-1 mutant yeast, primary screen, luminescence, uHTS. S. cerevisiae tim10-1 ts strain growth, BacTiter-Glo, 24 h. inhibition, % at 20 µM. 2.2% of 330,000 active;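 active means inhibition of at least 40%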;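 further: mutant grown at 25 °C; 0% = DMSO wells with yeast and 100% = wells holding no yeast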
UPR CHOP act: activators of apoptotic CHOP UPR arm, primary screen, cell-based, CHO-CHOP luciferase reporter, luminescence, uHTS; UPR activation; percent of tunicamycin response over DMSO baseline; 0.34% of 330,000 active; activation, % at 10 µM; AID 449763, 2010;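 active means at 10 µM dose, activation of 40% or more, normalized to positive control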;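 further: 100% = tunicamycin at 10 µg/mL and 0% = DMSO alone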
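Test system: CHO CHOP reporter cells. Input: 500 CHO-CHOP cells per well. Medium: F12 with 10% FBS. Technique: luciferase luminescence. Measure: percent activation relative to tunicamycin control. Dosing: 10 µM compound, 0.5% DMSO. Timing: 16-18 h cell attachment, then 6 h compound exposure, 37 °C.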
XBP1 UPR activ: activators of adaptive XBP1 UPR arm, primary screen, cell-based, CHO-XBP1 luciferase reporter, luminescence, uHTS; IRE1-XBP1 UPR activation; percent of tunicamycin response, DMSO as zero; activation, % at 20 µM; 0.33% of 330,000 active; AID 463104, 2010;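 active means versus positive control, 20 µM dose yields 30% or more activation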;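 further: 100% = tunicamycin at 10 µg/mL and 0% = DMSO only wells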
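Material: IRE1-XBP1 luciferase reporter CHO line / Quantity: one thousand reporter cells per well / Buffer or medium: F12 with 10% serum / Compound: 20 µM single concentration, DMSO 1% / Times: 6 h treatment, 37 °C / Detection: Steady-Glo luciferase glow luminescence, 10 min after reagent addition / Benchmarks: tunicamycin high, DMSO low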
tim23-1 inh: growth inhibitors of tim23-1 mutant yeast, primary screen, luminescence, uHTS | inhibition, % at 20 µM | AID 463212, 2010 | S. cerevisiae tim23-1 growth, BacTiter-Glo luminescence, 24 h | 1.3% of 330,000 active;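 active means growth inhibition of the mutant yeast at or above 50%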;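 further: temperature-sensitive mutant grown at 25 °C; plate controls were DMSO-treated mutant yeast for no effect and medium wells lacking yeast for full effect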
TIM10 inh: growth inhibitors of isogenic TIM10 control yeast, primary screen, counter-screen for tim10-1 yeast inhibitor project, luminescence, uHTS; S. cerevisiae TIM10 strain growth, BacTiter-Glo luminescence, 24 h; inhibition, % at 10 µM; AID 463195, 2010; 1.4% of 330,000 active;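 active means inhibition of 40% or more at the single tested concentration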;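 further: wild-type TIM10 isogenic control strain grown at permissive 25 °C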
UPR CHOP confirm: activators of apoptotic CHOP UPR arm, confirmation, cell-based, CHO-CHOP luciferase reporter, single concentration. shares compounds with UPR CHOP act. CHO-CHOP cells, CHOP-luciferase reporter luminescence; percent of tunicamycin response, DMSO as zero. activation, % at 10 µM. 64% of 1,000 active; in the data active means activation above about 33%;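 further: 0% = DMSO wells and 100% = tunicamycin 10 µg/mL wells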
An asterisk follows results filed as active; nt = no result given.

SMILES	tim10-1 inh	UPR CHOP act	XBP1 UPR activ	tim23-1 inh	TIM10 inh	UPR CHOP confirm
CCc1ccc(NC2=CC(=O)C(=O)c3ccccc32)cc1	8	62*	13	2	25	20
COc1cc(/C=C(\C#N)C(=O)NC2CCCCC2C)ccc1OS(=O)(=O)c1ccc(C)cc1 (configuration not stated)	36	76*	23	36	34	9
CC(=O)N(C1=C(Cl)C(=O)c2ccccc2C1=O)C1CCCCC1	21	53*	-1	27	36	-9
O=C(Nc1ccc(OC(=O)c2ccco2)cc1)c1ccco1	-8	3	3	35	29	nt
CCn1c(SCC(N)=O)nc2sc3c(c2c1=O)CCCC3	19	-4	1	14	26	nt
COc1cc(Br)cc2cc(C(=O)N3CCOCC3)c(=O)oc12	1	3	0	2	-1	nt
C=CCN=c1scc(C)n1/N=C/c1ccc(O)c(O)c1	6	302*	19	2	23	208*
CCc1cc2c(=O)[nH]c(-c3ccccn3)nc2s1	10	290*	11	-136	18	247*
O=C(N/N=C/c1ccccc1C(=O)O)c1cccc(S(=O)(=O)N2CCCCC2)c1	-3	0	-4	1	13	nt
COc1ccc(NC(=O)N(C)C[C@H]2Oc3ccc(NC(=O)CCN4CCOCC4)cc3C(=O)N([C@@H](C)CO)C[C@H]2C)cc1	4	0	-1	11	-4	nt
CCN1CCN(Cc2ccc(NC(=O)c3ccc(C)c(NC(=O)c4c[nH]c5cc(C(F)(F)F)ccc5c4=O)c3)cc2C(F)(F)F)CC1	25	68*	-2	6	10	-5
CCNC(=S)N1CCN(C(=O)C(Cc2ccccc2)NC(C)=O)CC1 (configuration not stated)	18	52*	-4	25	18	0
CCCc1cc(=O)[nH]c(SCC(=O)N(CCOC)c2c(N)n(Cc3ccccc3)c(=O)[nH]c2=O)n1	-13	-1	-3	0	-7	nt
CCC1CCCCN1C(=O)COC(=O)c1ccc(Br)o1 (configuration not stated)	15	2	0	21	5	nt
CC(C)CC1NC(=O)N(CC(=O)Nc2ccc3c(c2)OCCO3)C1=O (configuration not stated)	-10	1	-3	5	0	nt
Cc1nc(N2CCN(S(=O)(=O)c3ccccc3C#N)CC2)c2c(-c3ccccc3)csc2n1	12	1	0	15	8	nt
Cc1cc(C)n(-c2ccc(C(=O)OCC(=O)Nc3ccccc3F)cc2)n1	12	-1	-1	17	11	nt
CC(=O)Oc1ccc2nc(/C=C/c3ccccc3)oc(=O)c2c1	4	4	5	25	33	nt
S=c1[nH]nc(-c2ccco2)n1-c1ccc(Br)cc1	14	1	-1	27	21	nt
O=C(CCc1ccc(O)c(O)c1)N/N=C/c1ccc2c(c1)OCO2	9	49*	34*	-8	4	9
O=C(Nc1ccc(Nc2ccccc2)cc1)c1ccc(Cl)cc1Cl	-12	5	-5	5	-13	nt
O=C1C=C(N2CCOCC2)c2ccccc2C1=O	3	41*	-8	2	12	3
Cc1nn(-c2cc(N(S(C)(=O)=O)S(C)(=O)=O)c(Cl)cc2Cl)c(=O)n1C	2	3	-2	7	10	nt
Oc1ccc(/C=N/Nc2cc(N3CCCC3)nc(N3CCCC3)n2)cc1O	-3	126*	18	-9	-26	124*
Oc1[nH]c2ccc(Br)cc2c1N=NC(=S)N1CCOCC1	19	168*	8	15	18	102*
COc1ccc2[nH]c(C)c(CCNC(=S)Nc3cc(C)ccc3C)c2c1	3	2	-1	-8	-8	nt
CCOC(=O)C1CCN(Cc2ccc(O)c3ncccc23)CC1	19	235*	6	-10	9	142*
